Measurements from ChEMBL document CHEMBL1136760 (J Med Chem, 2003).

Columns and labels:
[1] = target: T1, Sodium-dependent dopamine transporter (Rattus norvegicus, UniProt P23977); assay: Inhibition of [3H]WIN-35428 binding to the cocaine binding site on the dopamine transporter (DAT) in synaptosomal membrane preparations from rat striatal tissue.; type: cell membranes, Striatum
[2] = target: Sodium-dependent serotonin transporter (Rattus norvegicus, UniProt P31652); assay: Inhibition of [3H]citalopram binding to Serotonin transporter (5-HTT) in rat cortical tissue.
Chain of Sodium-dependent serotonin transporter (P31652 whole entry): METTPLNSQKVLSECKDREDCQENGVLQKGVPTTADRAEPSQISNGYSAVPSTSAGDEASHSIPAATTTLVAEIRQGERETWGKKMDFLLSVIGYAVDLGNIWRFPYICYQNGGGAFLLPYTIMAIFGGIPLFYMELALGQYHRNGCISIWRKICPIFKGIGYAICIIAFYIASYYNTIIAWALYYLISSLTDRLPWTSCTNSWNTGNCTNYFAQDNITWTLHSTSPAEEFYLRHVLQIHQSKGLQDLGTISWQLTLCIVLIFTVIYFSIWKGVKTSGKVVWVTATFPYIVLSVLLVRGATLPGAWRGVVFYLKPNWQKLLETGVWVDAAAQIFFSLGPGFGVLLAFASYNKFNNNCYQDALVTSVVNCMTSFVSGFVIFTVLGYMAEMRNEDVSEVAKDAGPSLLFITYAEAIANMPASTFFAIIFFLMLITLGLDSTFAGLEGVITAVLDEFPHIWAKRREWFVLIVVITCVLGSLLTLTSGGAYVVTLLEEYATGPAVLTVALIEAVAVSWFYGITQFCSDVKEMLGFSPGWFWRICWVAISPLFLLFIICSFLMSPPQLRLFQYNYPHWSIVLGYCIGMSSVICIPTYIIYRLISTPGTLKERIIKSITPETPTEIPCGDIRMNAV
In short: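 Rat cortical P2 fraction homogenized in 16 volumes of ice-cold 25 mM sodium phosphate, pH 7.7. [3H]citalopram at 2 nM final; 1 µM clomipramine defines nonspecific binding. Usually seven drug concentrations, triplicates, organic solvent ≤0.3 vol %. Incubated 3 h at 0 °C, then filtered on PEI-soaked glass fibre and counted. IC50 and Hill coefficients from dose-response curves.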

[3] = target: T1, Sodium-dependent dopamine transporter; assay: Inhibition of [3H]DA uptake at DAT in rat striatal synaptosomes.
[4] = target: Monoamine transporters; serotonin & dopamine (Rattus norvegicus) (UniProt P31652+P23977); assay: Selectivity ratio for DAT binding compared to 5-HTT binding.; type: protein assay
Chain of Monoamine transporters; serotonin & dopamine (Rattus norvegicus) (P23977 whole entry, looked up): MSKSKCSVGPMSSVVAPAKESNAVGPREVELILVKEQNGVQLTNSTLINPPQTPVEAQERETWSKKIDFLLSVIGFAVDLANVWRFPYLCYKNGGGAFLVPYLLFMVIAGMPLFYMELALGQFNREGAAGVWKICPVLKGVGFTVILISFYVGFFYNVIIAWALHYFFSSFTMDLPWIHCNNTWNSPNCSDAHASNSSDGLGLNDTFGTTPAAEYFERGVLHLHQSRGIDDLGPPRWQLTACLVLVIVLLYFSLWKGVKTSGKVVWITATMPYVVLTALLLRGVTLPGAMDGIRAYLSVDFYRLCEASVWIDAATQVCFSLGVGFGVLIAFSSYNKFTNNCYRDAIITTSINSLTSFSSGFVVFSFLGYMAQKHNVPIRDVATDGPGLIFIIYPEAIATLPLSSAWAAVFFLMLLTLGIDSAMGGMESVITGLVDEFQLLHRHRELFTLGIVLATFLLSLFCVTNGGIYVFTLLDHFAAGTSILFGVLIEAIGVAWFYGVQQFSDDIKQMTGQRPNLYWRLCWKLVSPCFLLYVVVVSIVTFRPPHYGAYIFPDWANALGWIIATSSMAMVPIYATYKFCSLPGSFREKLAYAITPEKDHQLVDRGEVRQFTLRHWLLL
Chain of Monoamine transporters; serotonin & dopamine (Rattus norvegicus) (P31652 whole entry, looked up): as the sequence (P31652 whole entry) above

[5] = target: Sodium-dependent serotonin transporter (Rattus norvegicus) (UniProt P31652); assay: Inhibition of [3H]citalopram binding to Serotonin transporter (5-HTT) in rat cortical tissue […]; conditions: 10 uM
Chain of Sodium-dependent serotonin transporter (Rattus norvegicus) (P31652 whole entry): as above
In short: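 Rat cortical P2 membranes in 25 mM sodium phosphate, pH 7.7; 1 µM clomipramine defines nonspecific binding. Incubated 3 h at 0 °C, then rapid filtration on PEI-presoaked filters and radioactivity counting.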

T1 sequence (P23977 whole entry): as the sequence (P23977 whole entry, looked up) above

SMILES: OC1(c2ccc(Cl)cc2)C2CCC1CN(Cc1ccccc1)C2 (stereo unspecified)
- IC50 [1]: 1510 nM
- IC50 [2]: 997 nM
- IC50 [3]: 2630 nM
- Selectivity ratio [4]: 0.66

SMILES: c1ccc(CN2CC3CCC(C2)C3c2ccccc2)cc1 (stereo in doubt; 8a) [3-BENZYL-8-PHENYL-3-AZA-BICYCLO[3.2.1]OCTANE (STEREOISOMERIC MIX)]
- IC50 [1]: 234 nM
- IC50 [2]: 3460 nM
- IC50 [3]: 309 nM

SMILES: c1ccc(CN2CC3CCC(C2)C3OC(c2ccccc2)c2ccccc2)cc1 (stereo in doubt; 17b) [listing 1 of 2 here]
- inhibition [5]: 29.8%
- Selectivity ratio [4]: > 18

SMILES: OC1(c2ccccc2)C2CCC1CNC2 (stereo unspecified)
- inhibition [5]: 46.2%
- IC50 [3]: 8480 nM

SMILES: c1ccc(CN2CC3CCC(C2)C3c2ccccc2)cc1 (stereo in doubt; 14) [3-BENZYL-8-PHENYL-3-AZA-BICYCLO[3.2.1]OCTANE (STEREOISOMERIC MIX)]
- IC50 [1]: 785 nM
- IC50 [2]: 3880 nM
- IC50 [3]: 4450 nM

SMILES: CN1CC2CCC(C1)C2(O)c1ccccc1 (stereo unspecified)
- IC50 [1]: 10100 nM
- inhibition [5]: 27.8%
- IC50 [2]: > 10000 nM
- IC50 [3]: 9770 nM
- Selectivity ratio [4]: > 1

SMILES: c1ccc(CN2CC3CCC(C2)C3c2ccccc2)cc1 (stereo in doubt; 14)
- Selectivity ratio [4]: 4.9

SMILES: c1ccc(C2C3CCC2CNC3)cc1 (stereo unspecified)
- IC50 [1]: 258 nM
- IC50 [2]: 4000 nM
- IC50 [3]: 893 nM
- Selectivity ratio [4]: 16

SMILES: CN1CC2CCC(C1)C2c1ccccc1 (stereo unspecified)
- IC50 [1]: 360 nM
- IC50 [2]: 1850 nM
- IC50 [3]: 1040 nM
- Selectivity ratio [4]: 5.1

SMILES: c1ccc(CN2CC3CCC(C2)C3OC(c2ccccc2)c2ccccc2)cc1 (stereo in doubt; 17a) [listing 1 of 2 here]
- inhibition [5]: 61%
- Selectivity ratio [4]: 27

SMILES: BrC1C2CCC1CN(Cc1ccccc1)C2 (stereo unspecified)
- inhibition [5]: 30.4%
- IC50 [2]: > 10000 nM
- IC50 [3]: 8640 nM
- Selectivity ratio [4]: > 2.2

SMILES: OC1(c2ccccc2)C2CCC1CN(Cc1ccccc1)C2 (stereo unspecified)
- IC50 [1]: 17500 nM
- IC50 [2]: 3060 nM
- IC50 [3]: 27100 nM
- Selectivity ratio [4]: 0.17

SMILES: c1ccc(CN2CC3CCC(C3)C2)cc1
- IC50 [1]: 24300 nM
- inhibition [5]: 24.4%
- IC50 [2]: > 10000 nM
- IC50 [3]: 35700 nM
- Selectivity ratio [4]: > 0.41

SMILES: Clc1ccc(C2C3CCC2CNC3)cc1 (stereo unspecified)
- IC50 [1]: 81.5 nM
- IC50 [2]: 363 nM
- IC50 [3]: 478 nM
- Selectivity ratio [4]: 4.4

SMILES: c1ccc(CN2CC3CCC(C2)C3OC(c2ccccc2)c2ccccc2)cc1 (stereo in doubt; 17a) [listing 2 of 2 here]
- IC50 [1]: 363 nM
- IC50 [2]: 10000 nM
- IC50 [3]: 735 nM

SMILES: c1ccc(CN2CC3CCC(C2)C3OC(c2ccccc2)c2ccccc2)cc1 (stereo in doubt; 17b) [listing 2 of 2 here]
- IC50 [1]: 536 nM
- IC50 [2]: > 10000 nM
- IC50 [3]: 1980 nM

SMILES: c1ccc(CN2CC3CCC(C2)C3c2ccccc2)cc1 (stereo in doubt; 8a)
- Selectivity ratio [4]: 14.8

SMILES: CN1CC2CCC(C1)C2c1ccc(Cl)cc1 (stereo unspecified)
- IC50 [2]: 220 nM
- IC50 [3]: 926 nM
- Selectivity ratio [4]: 0.81

SMILES: Clc1ccc(C2C3CCC2CN(Cc2ccccc2)C3)cc1 (stereo unspecified)
- IC50 [1]: 95.5 nM
- IC50 [2]: 402 nM
- IC50 [3]: 601 nM
- Selectivity ratio [4]: 4.2

SMILES: OC1C2CCC1CN(Cc1ccccc1)C2 (stereo unspecified)
- IC50 [1]: 22100 nM
- inhibition [5]: 23.8%
- IC50 [2]: > 10000 nM
- IC50 [3]: 45000 nM
- Selectivity ratio [4]: > 0.45
